The text below walks through data of PubChem BioAssay.

Structures are written as SMILES. Values without a mark were called inactive. Records with an inconclusive call do not appear. Active and inactive are the calls of the source.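 How the source made its calls, unless noted: active means RAM network inhibition above 8.4% in each of two replicates, 3 SD over the compound average; inconclusive means above 8.4% inhibition in only one replicate; inactive means 8.4% inhibition or less in each replicate.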

A short description of experiment [1]: OD615 S. cerevisiae growth inhibition, permissive medium, pilot counter-assay, permissive growth control for S. cerevisiae lifespan shortening project (AID 705;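 active means growth inhibition above 25% in both replicates, a cutoff set 3 SD above the mean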). The note with it: OD615, 24 h, at 10 µM, stronger effect = higher value. The gist of the method: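 Timing: 24 h exposure, 30 °C / Material: Saccharomyces cerevisiae strain carrying genetically modified DeaD replicative-lifespan system / Signal: OD at 615 nm / Compound: 10 µM single dose, 0.25% DMSO / Medium: SC raffinose/galactose permissive medium / Evaluation: reduction in yeast growth (OD615)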

Experiment [2] is described as follows: Restrictive medium S. cerevisiae growth inhibition, OD615, pilot screen of yeast lifespan reduction project, restrictive growth control (AID 706;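 active means growth inhibition above a set limit, 3 SD over mean compound inhibition, in both replicates, cut at about 43% in these data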;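 further: modified DeaD lifespan yeast strain shifted to restrictive glucose medium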). To be noted: OD615, 48 h, at 10 µM, stronger effect = higher value. Summed up:
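System: Engineered S. cerevisiae DeaD strain | Detection: OD615 | Buffer or medium: CSMM-D glucose medium | Doses: 10 µM compound, 0.25% DMSO | Timing: 4 h pre-growth plus 48 h compound exposure, 30 °C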

Experiment [3] is described as follows: viability gain of MRP-1-high H69AR cells under doxorubicin, pilot screen, MRP-1 activator project, CellTiter-Glo, duplicate (AID 807;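 active means viability increase at or above a cutoff of the median across tested compounds plus 3 SD, cut at about 8.5% in these data, passing the limit was not always enough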;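 further: compound pretreatment 18-22 h then 72 h combined with doxorubicin; 0% = doxorubicin alone and 100% = vehicle without doxorubicin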). To be noted: H69AR viability with doxorubicin, CellTiter-Glo luminescence; at 10 µM; stronger effect = higher value. For orientation: ATP-based viability assays read luminescence as a measure of living cells.
Experiment [4] is described as follows: growth suppression of beta-catenin knockout HCT116, pilot screen, human colon tumor cells (AID 823;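 active means cell viability at or below a set limit in both duplicate runs, the limit being the all-compound median minus 4 SD, cut at about 23% in these data, passing the limit was not always enough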;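 further: 0% = wells killed by 20 µM Hyamine and 100% = untreated DMSO cell wells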). The note with it: CellTiter-Glo, 60 h, at 10 µM, stronger effect = lower value.
Experiment [5] can be described thus: growth suppression of PTEN-deleted HCT116, pilot screen, cell-based, HCT116 clonal line, CellTiter-Glo (AID 824;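 active means viability at or below 27.92% in each of two runs, the all-compound median minus 4 SD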;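 further: 0% = 20 µM Hyamine control and 100% = vehicle cell control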). The note with it: 60 h, at 10 µM, stronger effect = lower value.
Experiment [6] in a line: inhibitors of the yeast RAM network, pilot screen, dse1pr::URA3 reporter, 5-FOA selection (AID 869;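 active means inhibition over a set limit, the all-compound mean plus 3 SD, in both replicate runs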;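 further: 0% = DMSO wells with no growth and 100% = 10 µM 1-NA-PP1 with full growth; RAM network block rescues cells from 5-FOA so hits raise OD615 growth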). To be noted: S. cerevisiae dse1pr::URA3 5-FOA growth, OD615, 2 d; at 10 µM; stronger effect = higher value; strain carries analog-sensitive mutant Cbk1 kinase.
Experiment [7] is described as follows: RAM signaling pathway blockade in yeast – S. cerevisiae, Pdr1DBD-CYC8 efflux-inhibited sensitized strain, primary screen (AID 1298).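 Further: 0% = DMSO untreated cells without growth and 100% = 10 µM 1-NA-PP1 full growth; higher means more yeast growth rescued from 5-FOA killing.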 To be noted: S. cerevisiae cbk1-as DSE1-URA3 strain, 5-FOA growth OD615, 2 d; at 50 µM; stronger effect = higher value.

As to `CC1(C)CCCC2=C1CC1C(=O)N(Cc3cccnc3)C(=O)C1C2` (stereo unspecified), the values for the growth inhibition in experiment [1] and in experiment [2] were -6.32% and -10.3%, respectively. Further, in experiment [3], the viability increase was -0.2%. The values for the viability in experiment [4] and in experiment [5] were 82.2% and 86.7%, respectively. In addition, the inhibition (commonly the relative decrease from the control value, in per cent) in experiment [6] is 1.11%. Also, in experiment [7], the RAM network inhibition is 4.53%.
In the case of `COc1cccc(C2NC(CCSC)(C(=O)O)C3C(=O)N(C(C)C)C(=O)C23)c1O` (stereo unspecified), the growth inhibition in experiment [1] is -1.2%; in experiment [2] it was 8%. In experiment [3], the viability increase is 0.13%. Further, the viability (commonly a read-out of living cells in per cent, often relative to untreated cells) in experiment [4] is 95%; in experiment [5] it was 97.2%. Besides, in experiment [6], the inhibition is 1.93%. In addition, the RAM network inhibition in experiment [7] was -1.51%.
On to `Cc1ccc(CC(CC(=O)O)C(=O)NC2CCCCC2)cc1` (stereo unspecified), for which the growth inhibition is -8.33% in experiment [1] and -0.295% in experiment [2]. In addition, the viability increase in experiment [3] is -0.76%. Moreover, the viability in experiment [4] is 101%; in experiment [5], 99.2%. Moreover, in experiment [6], the inhibition is 2.5%. Moreover, in experiment [7], the RAM network inhibition was 3.83%.
Turning to `CSc1nc(C)nc2c1c(=O)n(C)c(=O)n2C`, the figures for the growth inhibition in experiment [1] and in experiment [2] were 9.37% and 6.23%, respectively. Besides, the viability increase in experiment [3] is -1.42%. For the same compound, the viability is 108% in experiment [4] and 94.2% in experiment [5]. For the same compound, the inhibition in experiment [6] is 0.68%. Besides, in experiment [7], the RAM network inhibition was 0.26%.
For `CC(NC(=O)CSc1ncnc2nc[nH]c12)c1ccccc1` (stereo unspecified), the growth inhibition was -15.5% in experiment [1] and -5.1% in experiment [2]. In addition, in experiment [3], the viability increase is -0.99%. For the same compound, the viability in experiment [4] was 99.8%; in experiment [5] it was 96%. Further, in experiment [6], the inhibition was 0.755%. Further, in experiment [7], the RAM network inhibition was 0.48%.
As for `O=C(NCc1cccnc1)c1cnn2ccccc12`, the growth inhibition is -7.88% in experiment [1] and -0.235% in experiment [2]. For the same compound, the viability increase in experiment [3] was -1.28%. Further, the viability in experiment [4] is 106%; in experiment [5], 90.9%. Besides, the inhibition in experiment [6] was 1.62%. Besides, the RAM network inhibition in experiment [7] was 0.38%.
On to `CCCC(=O)C1=C(O)C(C(=O)OC)C(C)(C)CC1=N` (stereo unspecified), for which the figures for the growth inhibition in experiment [1] and in experiment [2] were 1.4% and -3.15%, respectively. The viability increase in experiment [3] was -0.38%. For the same compound, the viability in experiment [4] is 100%; in experiment [5] it was 101%. For the same compound, in experiment [6], the inhibition is 1.01%. Besides, in experiment [7], the RAM network inhibition was -0.57%.
On to `CCOC(=O)c1ccc(N=c2sc(C(=O)OC)cc(=O)n2CCCN2CCOCC2)cc1`, for which the growth inhibition in experiment [1] is -4.99%; in experiment [2] it was -3.88%. Besides, the viability increase in experiment [3] is -8.16%. In addition, the viability in experiment [4] was 57.4%; in experiment [5], 52.6%. For the same compound, in experiment [6], the inhibition is 2.12%. Moreover, the RAM network inhibition in experiment [7] is 2.6%.
As to `CC(=O)C1C(c2ccccc2Cl)NC(=O)NC1(O)C(F)(F)F` (stereo unspecified), the growth inhibition in experiment [1] is -3.3%; in experiment [2], -12.1%. Moreover, the viability increase in experiment [3] was -0.31%. Further, the viability in experiment [4] is 112%; in experiment [5], 102%. Also, the inhibition in experiment [6] was 1.93%. In addition, the RAM network inhibition in experiment [7] was -0.82%.
As to `C=C(C)Cn1c(CNC(C)=O)nc2ccccc21`, the growth inhibition is -12.2% in experiment [1] and -25.6% in experiment [2]. Further, the viability increase in experiment [3] was -0.52%. Besides, the figures for the viability in experiment [4] and in experiment [5] were 108% and 94.3%, respectively. The inhibition in experiment [6] was 0.645%. The RAM network inhibition in experiment [7] was 3.9%.
For the compound `Cc1cccc(-n2c(CNC(=O)c3ccccc3)nnc2SCC(=O)Nc2nccs2)c1`, the growth inhibition in experiment [1] is 4.21%; in experiment [2], 15.6%. Besides, the viability increase in experiment [3] was -3.48%. The viability was 112% in experiment [4] and 103% in experiment [5]. The inhibition in experiment [6] was 1.17%. The RAM network inhibition in experiment [7] was 5.7%.
For `CC(=O)NC(C)(C)C1CC=C(C)/C(=N\O)C1` (stereo unspecified), the growth inhibition in experiment [1] was -3.7%; in experiment [2] it was -1.12%. Besides, the viability increase in experiment [3] is -0.02%. Also, the values for the viability in experiment [4] and in experiment [5] were 104% and 101%, respectively. The inhibition in experiment [6] was 1.36%. Also, the RAM network inhibition in experiment [7] was -0.78%.
On to `CC1CN(c2ncnc3c2cnn3-c2ccc(Cl)cc2)CC(C)O1` (stereo unspecified), for which the growth inhibition in experiment [1] is -3.73%; in experiment [2], -8.06%. In experiment [3], the viability increase is 3.8%. The viability is 100% in experiment [4] and 88.4% in experiment [5]. For the same compound, in experiment [6], the inhibition is 1.4%. Besides, the RAM network inhibition in experiment [7] was 3.95%.
With `CCCn1c(CN(Cc2ccccc2)Cc2ccccc2)nc2c1c(=O)n(C)c(=O)n2C`, the growth inhibition in experiment [1] was -1.94%; in experiment [2] it was -8.84%. Besides, the viability increase in experiment [3] is 0.21%. For the same compound, the viability was 69.2% in experiment [4] and 59.7% in experiment [5]. Moreover, the inhibition in experiment [6] was 1.22%. Moreover, the RAM network inhibition in experiment [7] is 8.87%.
Consider `CC1CCN(CCCNC(=O)c2cc3c(=O)n(C)c4ccccc4c3n2C)CC1`, for which the growth inhibition is 0.225% in experiment [1] and -4.35% in experiment [2]. For the same compound, in experiment [3], the viability increase was -5.04%. Further, the viability in experiment [4] is 43.1%; in experiment [5], 50%. The inhibition in experiment [6] was -0.26%. Further, in experiment [7], the RAM network inhibition is 1.43%.
Regarding `Cc1cc(F)ccc1S(=O)(=O)Nc1c(C)n(C)n(-c2ccccc2)c1=O`, the growth inhibition in experiment [1] is 1.71%; in experiment [2] it was 0.315%. Besides, the viability increase in experiment [3] is -1.59%. Further, the viability in experiment [4] is 114%; in experiment [5], 93.7%. Moreover, in experiment [6], the inhibition was 0.205%. Further, in experiment [7], the RAM network inhibition is 2.26%.
With `CCN(CC)CCCN1C(=O)C(O)=C(C(C)=O)C1c1ccc(OC)cc1OC` (stereo unspecified), the growth inhibition in experiment [1] was -0.68%; in experiment [2], -3.67%. For the same compound, in experiment [3], the viability increase was -2.64%. Also, the values for the viability in experiment [4] and in experiment [5] were 98.5% and 92.4%, respectively. Further, the inhibition in experiment [6] was 1.03%. Also, the RAM network inhibition in experiment [7] is 1.44%.
For the compound `Cc1ccc(C(=O)NCc2ccco2)cc1S(=O)(=O)N1CCCCC1`, the growth inhibition was -11.6% in experiment [1] and -5.65% in experiment [2]. In addition, the viability increase in experiment [3] was -5.21%. Besides, the viability in experiment [4] is 82.9%; in experiment [5], 85.5%. In experiment [6], the inhibition was 3%. In experiment [7], the RAM network inhibition was 6.81%.
Take `CC1CN(C(=O)c2cc3ccccc3oc2=O)CC(C)O1` (stereo unspecified): the figures for the growth inhibition in experiment [1] and in experiment [2] were 5.08% and -3.64%, respectively. In addition, the viability increase in experiment [3] is 0.49%. For the same compound, the viability in experiment [4] was 98.4%; in experiment [5], 103%. Besides, the inhibition in experiment [6] was 0.555%. In experiment [7], the RAM network inhibition is 2.33%.
Take `Brc1[nH]nc2ccccc12`: the results for the growth inhibition in experiment [1] and in experiment [2] were -1.23% and 5.22%, respectively. Also, the viability increase in experiment [3] was -3.24%. For the same compound, the viability in experiment [4] was 96.7%; in experiment [5], 94.9%. For the same compound, in experiment [6], the inhibition is 0.28%. Moreover, in experiment [7], the RAM network inhibition was 0.05%.
With `O=C(O)CCCC(=O)N1CCN(c2cccc(Cl)c2)CC1`, the growth inhibition in experiment [1] was -2.97%; in experiment [2] it was -1.71%. Moreover, the viability increase in experiment [3] was -1.22%. The viability is 95.2% in experiment [4] and 86.2% in experiment [5]. Further, in experiment [6], the inhibition was 2.33%. Further, in experiment [7], the RAM network inhibition is 4.6%.
In the case of `Cc1ccc(C)c(-n2nnnc2SCC(=O)Nc2cccc(-c3nnc4n3CCCCC4)c2)c1`, the growth inhibition is 12.3% in experiment [1] and 54.4% (active) in experiment [2]. The viability increase in experiment [3] is -0.74%. For the same compound, the viability in experiment [4] is 97.7%; in experiment [5], 90.9%. Also, the inhibition in experiment [6] is 1.77%. Further, in experiment [7], the RAM network inhibition is 6.57%.
Regarding `O=C1C2CCCN2C(c2ccccc2F)N1c1cccc(Cl)c1` (stereo unspecified), the growth inhibition in experiment [1] is 1.87%; in experiment [2], 1.65%. Besides, in experiment [3], the viability increase is -0.32%. In addition, the viability in experiment [4] is 97.8%; in experiment [5], 102%. Moreover, the inhibition in experiment [6] was -0.43%. The RAM network inhibition in experiment [7] was 1.7%.
